Key:
[1] = tested on: Rattus norvegicus; assay: The control period of compound (microg of Fe/h) for biliary excretion of Iron after intravenous administration to the rats; assay type: functional, Bile
Outline: (§1)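 Normal (untreated) rats under pentobarbital anesthesia, bile duct cannulated with PE-10 tubing. Bile collected 30 min for the control rate, then chelator given 0.2 mmol/kg iv by tail vein in deionized water, pH about 7 with sodium bicarbonate, and bile collected a further 2 h. Bile mass measured and iron determined by atomic absorption spectrometry; rate expressed per hour. Controls received pentobarbital only.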

[2] = tested on: Rattus norvegicus; assay: The control period of compound (microg of Fe/15h) for urinary excretion of Iron after intravenous administration to the rats; assay type: functional, Urine
Outline: (§2)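 Unloaded normal rats, each serving as its own control, housed in metabolic cages. Control day: 1 mL distilled water/200 g body weight iv, urine collected 15 h (5 p.m.–8 a.m.) and analyzed for iron. Next day: chelator 0.2 mmol/kg iv by tail vein under ether anesthesia in 1 mL deionized water, pH about 7 with sodium bicarbonate; urine again collected 15 h for iron.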

[3] = tested on: Rattus norvegicus; assay: The treatment period of compound (microg of Fe/15h) for urinary excretion of Iron after intravenous administration to the rats; assay type: functional, Urine; outline: as §2
[4] = tested on: Rattus norvegicus; assay: The treatment period of compound (microg of Fe/h) for biliary excretion of Iron after intravenous administration to the rats; assay type: functional, Bile; outline: as §1
[5] = tested on: Rattus norvegicus; assay: The control period of compound (microg of Fe/15h) for urinary excretion of Iron after peroral administration to the rats; assay type: functional, Urine
Outline: (§3)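 Unloaded normal rats in metabolic cages act as their own controls. Food is withdrawn at 5 p.m. on both days. Control day: 1 mL distilled water po, urine collected until 8 a.m. (15 h), food returned, urine analyzed for iron. Treatment day: chelator 1 mmol/kg po in 1 mL distilled water, then another 15 h urine collection for iron analysis.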

[6] = tested on: Rattus norvegicus; assay: The treatment period of compound (microg of Fe/15h) for urinary excretion of Iron after peroral administration to the rats; assay type: functional, Urine; outline: as §3

Row | Structure (SMILES) | Control period [1] | Control period [2] | Treatment period [3] | Treatment period [4] | Control period [5] | Treatment period [6]
1 | Cn1cc(O)c(=O)cc1C(=O)O | 0.34 | 410 ng of Fe/15 h | 6830 ng of Fe/15 h | 5.87 | 497 ng of Fe/15 h | 6740 ng of Fe/15 h
2 | O=C(O)c1cc(=O)c(O)co1 | 0.35 | – | – | 0.46 | – | –
3 | O=c1cc(CO)n(CCS(=O)(=O)O)cc1O | 0.35 | 504 ng of Fe/15 h | 2200 ng of Fe/15 h | 9.96 | 296 ng of Fe/15 h | 350 ng of Fe/15 h
4 | Cc1c(O)c(=O)ccn1C [DEFERIPRONE] | 0.36 | 490 ng of Fe/15 h | 8370 ng of Fe/15 h | 4.78 | 400 ng of Fe/15 h | 17400 ng of Fe/15 h
5 | O=c1cc(CO)occ1O [KOJIC ACID] | 0.31 | – | – | 0.28 | – | –

— ChEMBL document CHEMBL1127750, “Enhancement of iron excretion via monoanionic 3-hydroxypyrid-4-ones” (1994)
